Measurements taken from ChEMBL document CHEMBL1144751, “Synthesis of caged 2,3,3a,7a-tetrahydro-3,6-methanobenzofuran-7(6H)-ones: Evaluating the minimum structure for apoptosis induction by gambogic acid” (Bioorg Med Chem, 2008).

Assays:
HCT-116 [1] = assay: Growth inhibition of human HCT116 cells after 48 hrs by CellTiter-Glo assay; type: functional; details: HCT-116, 48 h
Outline: (§1)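 T47D, HCT116 and SNU398 cells from ATCC, run in 96-well format. Cells were exposed continuously to test compound for 48 h, then given CellTiter-Glo reagent, mixed by agitation, held 10–15 min at room temperature and read by luminescence. GI50 is the concentration giving 50% inhibition relative to untreated control cells. Values are means ± SEM of three experiments.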

T47D [2] = assay: Induction of apoptosis in human T47D cells assessed as caspase 3 activation after 24 hrs; type: functional, cell-based
Outline: (§2)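 Cell-based caspase-3 activation HTS assay. After compound exposure, the fluorogenic caspase-3 substrate N-(Ac-DEVD)-N-ethoxycarbonyl-R110 in caspase buffer was added and incubated 2 h at 37 °C. Fluorescence was read as RFU. Activation is the ratio of net RFU for treated samples to that of control samples. Values are means ± SEM of three or more experiments.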

SNU-398 [3] = assay: Induction of apoptosis in human SNU398 cells assessed as caspase 3 activation after 24 hrs; type: functional, cell-based; details: SNU-398, 24 h; outline: as §2
SNU-398 [4] = assay: Growth inhibition of human SNU398 cells after 48 hrs by CellTiter-Glo assay; type: functional; details: SNU-398, 48 h; outline: as §1
HCT-116 [5] = assay: Induction of apoptosis in human HCT116 cells assessed as caspase 3 activation after 24 hrs; type: functional, cell-based; details: HCT-116, 24 h; outline: as §2
T47D [6] = assay: Growth inhibition of human T47D cells after 48 hrs by CellTiter-Glo assay; type: functional; outline: as §1

**Q.** How did the GI50 (HCT-116 [1]) turn out when `C=CC[C@@]12OCC3C[C@H](C=C4C(=O)c5ccccc5O[C@]431)C2=O` was run?
**A.** 1600 nM

**Q.** What about the EC50 (T47D [2]) of the same compound?
**A.** > 20000 nM

**Q.** And the EC50 (SNU-398 [3])?
**A.** 5700 nM

**Q.** What about the GI50 (SNU-398 [4]) of the same compound?
**A.** 1900 nM

**Q.** And the EC50 (HCT-116 [5])?
**A.** 7100 nM

**Q.** What about the GI50 (T47D [6]) of the same compound?
**A.** 1600 nM

**Q.** Which results are given for `CC(C)=CC[C@@]12OC(C)(C)C3C[C@H](C=C4C(=O)c5ccccc5O[C@]431)C2=O`?
**A.** GI50 (HCT-116 [1]): 200 nM; EC50 (T47D [2]): 3000 nM; EC50 (SNU-398 [3]): 900 nM; GI50 (SNU-398 [4]): 200 nM; EC50 (HCT-116 [5]): 2300 nM; GI50 (T47D [6]): 200 nM

**Q.** Which results are given for `CC(C)=CCC[C@]1(C)C=Cc2c(O)c3c(c(CC=C(C)C)c2O1)O[C@]12C(=C[C@@H]4C[C@H]1C(C)(C)O[C@@]2(C/C=C(/C)C(=O)O)C4=O)C3=O` [GAMBOGIC ACID]?
**A.** GI50 (HCT-116 [1]): 100 nM; EC50 (T47D [2]): 700 nM; EC50 (SNU-398 [3]): 700 nM; GI50 (SNU-398 [4]): 200 nM; EC50 (HCT-116 [5]): 700 nM; GI50 (T47D [6]): 200 nM

**Q.** What does the source list for `C=CC[C@@]12OCC3C[C@H](CC4C(=O)c5ccccc5O[C@@]341)C2=O` (stereo partly drawn)?
**A.** GI50 (HCT-116 [1]): > 20000 nM; EC50 (T47D [2]): > 20000 nM; EC50 (SNU-398 [3]): > 20000 nM; GI50 (SNU-398 [4]): > 20000 nM; EC50 (HCT-116 [5]): > 20000 nM; GI50 (T47D [6]): > 20000 nM

**Q.** With `CC(C)=CC[C@]12OC(C)(C)C3C[C@@]4(OC(c5ccccc5)=CC(=O)C4=C[C@@H]31)C2=O` as the compound, how does the GI50 (HCT-116 [1]) read?
**A.** 900 nM

**Q.** What about the EC50 (T47D [2]) of the same compound?
**A.** 4800 nM

**Q.** What about the EC50 (SNU-398 [3]) of the same compound?
**A.** 2500 nM

**Q.** What about the GI50 (SNU-398 [4]) of the same compound?
**A.** 1200 nM

**Q.** What about the EC50 (HCT-116 [5]) of the same compound?
**A.** 3600 nM

**Q.** And the GI50 (T47D [6])?
**A.** 1000 nM

**Q.** What does the source list for `CC(C)=CC[C@@]12OC(C)(C)C3C[C@H](C=C4C(=O)C=C(c5ccccc5)O[C@]431)C2=O`?
**A.** GI50 (HCT-116 [1]): 1100 nM; EC50 (T47D [2]): 5100 nM; EC50 (SNU-398 [3]): 2600 nM; GI50 (SNU-398 [4]): 1200 nM; EC50 (HCT-116 [5]): 5400 nM; GI50 (T47D [6]): 1400 nM

**Q.** With `C=CC[C@]12OCC3C[C@@]4(Oc5ccccc5C(=O)C4=C[C@@H]31)C2=O` as the compound, how does the GI50 (HCT-116 [1]) read?
**A.** 1500 nM

**Q.** And the EC50 (T47D [2])?
**A.** 5900 nM

**Q.** What about the EC50 (SNU-398 [3]) of the same compound?
**A.** 5100 nM

**Q.** And the GI50 (SNU-398 [4])?
**A.** 1500 nM

**Q.** And the EC50 (HCT-116 [5])?
**A.** > 20000 nM

**Q.** What about the GI50 (T47D [6]) of the same compound?
**A.** 1400 nM

**Q.** Which GI50 (HCT-116 [1]) does the source give for `C=CC[C@@]12C=C(C(=O)c3ccccc3)[C@]3(CC=C)C(CO[C@@]3(CC=C)C1=O)C2` here?
**A.** > 20000 nM

**Q.** What about the EC50 (T47D [2]) of the same compound?
**A.** > 20000 nM

**Q.** What about the EC50 (SNU-398 [3]) of the same compound?
**A.** > 20000 nM

**Q.** And the GI50 (SNU-398 [4])?
**A.** > 20000 nM

**Q.** And the EC50 (HCT-116 [5])?
**A.** > 20000 nM

**Q.** What about the GI50 (T47D [6]) of the same compound?
**A.** > 20000 nM

**Q.** Which results are given for `CC(C)=CC[C@]12OC(C)(C)C3C[C@@]4(Oc5ccccc5C(=O)C4=C[C@@H]31)C2=O`?
**A.** GI50 (HCT-116 [1]): 200 nM; EC50 (T47D [2]): 2700 nM; EC50 (SNU-398 [3]): 1500 nM; GI50 (SNU-398 [4]): 300 nM; EC50 (HCT-116 [5]): 1900 nM; GI50 (T47D [6]): 300 nM

**Q.** For `CC(C)=CCC[C@]1(C)C=Cc2c(O)c3c(c(CC=C(C)C)c2O1)O[C@]12C(C[C@H]4CC1C(C)(C)O[C@@]2(C/C=C(\C)C(=O)O)C4=O)C3=O` (stereo partly drawn), which GI50 (HCT-116 [1]) is on record?
**A.** > 20000 nM

**Q.** And the EC50 (T47D [2])?
**A.** > 20000 nM

**Q.** And the EC50 (SNU-398 [3])?
**A.** > 20000 nM

**Q.** And the GI50 (SNU-398 [4])?
**A.** > 20000 nM

**Q.** And the EC50 (HCT-116 [5])?
**A.** > 20000 nM

**Q.** And the GI50 (T47D [6])?
**A.** > 20000 nM

**Q.** Which results are given for `C=CC[C@@]12CC3CO[C@](CC=C)(C1=O)[C@@]3(CC=C)C=C2C(=O)c1ccccc1`?
**A.** EC50 (T47D [2]): > 20000 nM; EC50 (SNU-398 [3]): > 20000 nM; EC50 (HCT-116 [5]): > 20000 nM
